Most compounds without a hit are left out; they make up all but 5.6% or so of the library.
aDG glyco up – increases alpha dystroglycan glycosylation | Pro5-aDG cells, alpha-DG glycosylation AlphaScreen (IIH6); 0% Pro5, 100% B10-LARGE cell signal | activation, % at 10 µM | 360,000 tested, 0.22% active;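 active = activation of at least 8% versus controls, or a plate z-score of at least 8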;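 also: Pro5 are CHO cells carrying HIG-tagged alpha-DG that lacks glycosylation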
MPTP inh – permeability transition pore inhibition. isolated mouse mitochondria, Ca2+ swelling absorbance, 30 min. inhibition, % at 10 µM. 360,000 tested, 1.4% active;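 active = inhibition of 50% or more, scaled per plate between neutral and stimulator controls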;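 also: 0% = DMSO wells given calcium and 100% = 1 mM EGTA wells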
CHOP inhibitor – CHOP inhibition in unfolded protein response. CHO-K1 CHOP-promoter luciferase, tunicamycin-induced, 15-18 h. inhibition, % at 10 µM. 220,000 tested, 3.8% active;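 active = compounds that reduced the stress-induced luciferase reporter signal by more than about 70% of percent inhibition, limit read from the data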;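 also: 0% = tunicamycin plus vehicle and 100% = wells without tunicamycin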
UPR XBP1 act – adaptive UPR (XBP1) activation; CHO-XBP1 luciferase reporter, IRE1-XBP1 UPR activation, luminescence; percent of tunicamycin response, DMSO as zero; activation, % at 20 µM; 330,000 tested, 0.33% active;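 active = versus positive control, 20 µM dose yields 30% or more activation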;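 also: 100% = tunicamycin at 10 µg/mL and 0% = DMSO only wells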
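Material: IRE1-XBP1 luciferase reporter CHO line / Quantity: one thousand reporter cells per well / Buffer or medium: F12 with 10% serum / Compound: 20 µM single concentration, DMSO 1% / Times: 6 h treatment, 37 °C / Detection: Steady-Glo luciferase glow luminescence, 10 min after reagent addition / Benchmarks: tunicamycin high, DMSO low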
GRIN3A LBD mod – NR3A (human) ligand-binding domain modulation; NR3A LBD differential scanning fluorimetry, Tm shift; 0% = protein alone, 100% = glycine-bound protein; Tm shift relative to glycine control, % at 25 µM; 340,000 tested, 2.5% active;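 active = melting temperature shift of at least 10% of the positive control shift, at one fixed dose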
UPR CHOP act – activators of apoptotic arm of unfolded protein response (CHOP) | CHO-CHOP luciferase reporter, UPR activation, luminescence; percent of tunicamycin response over DMSO baseline | activation, % at 10 µM | 330,000 tested, 0.34% active;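 active = at 10 µM dose, activation of 40% or more, normalized to positive control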;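 also: 100% = tunicamycin at 10 µg/mL and 0% = DMSO alone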
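Evaluation: % reporter activation, DMSO baseline versus tunicamycin full activation; System: CHO-CHOP luciferase reporter cell line; Input: 500 cells/well; Incubation: 6 h compound treatment, 37 °C; Measured by: Steady-Glo luciferase luminescence; Dosing: one dose, 10 µM in 0.5% DMSO; Buffer or medium: F12 medium, 10% FBS; Benchmarks: positive tunicamycin 10 µg/mL, negative DMSO alone.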
Rh123 counter – mitochondrial membrane potential, counter-screen; 5,000 tested, 78% active; inhibition, % at 10 µM; isolated mitochondria, Rhodamine 123 fluorescence; shares compounds with MPTP inh; AID 624504; in the data active = inhibition above about 22%;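 also: 0% = DMSO vehicle and 100% = positive control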
MPTP swell DR – MPTP inhibition, dose response swelling confirmation; AID 651561; 780 tested, 58% active; shares compounds with MPTP inh; IC50, µM; isolated mitochondria swelling, absorbance; in the data active = IC50 below about 20 µM
MPTP counter DR – counter-screen for mitochondrial permeability transition pore inhibitors, dose response; AID 651564; shares compounds with MPTP inh; isolated mitochondria counterscreen, fluorescence read-out; 780 tested, 49% active; IC50, µM; in the data active = IC50 below about 80 µM
Active calls of the source: *; i = inactive; nt = no result given.

SMILES | aDG glyco up | MPTP inh | CHOP inhibitor | UPR XBP1 act | GRIN3A LBD mod | UPR CHOP act | Rh123 counter | others
COc1ccc(CN(CCCN2CCOCC2)C(=O)Nc2cccc(Cl)c2)cc1OC | 0.0 | 2.9 | 21.9 | 0.0 | -0.7 | -2.9 | nt
Cc1cccc(C)c1NC(=O)c1ccc2sc([C@@H]3O[C@H](CO)[C@H](O)[C@H](O)[C@H]3O)nc2c1 | -0.4 | 0.1 | nt | nt | nt | nt | nt
CN1CCN(CC(=O)N2c3ccccc3C(C)(c3ccccc3)CC2(C)C)CC1 (stereo unspecified) | -0.1 | 74.3* | 14.6 | 2.0 | -1.7 | -0.6 | -9.3 | MPTP swell DR=i;MPTP counter DR=>80
CC1(NCC(O)COc2cccc3[nH]ccc23)CCC(C(C)(C)NC(=O)CBr)CC1 (stereo unspecified) | nt | nt | -10.8 | nt | nt | nt | nt
CC(=O)c1ccc(NC(=S)NC2CCCC(C)C2C)cc1 (stereo unspecified) | 0.0 | 71.1* | -18.6 | 2.8 | -21.5 | 0.7 | 75.5*
CN(C)S(=O)(=O)c1ccc(C(=O)OCCc2ccccc2)cc1 | -0.2 | -1.0 | nt | 1.8 | -0.6 | 6.7 | nt
CCO[C@H]1OC(C(N)=O)=C[C@@H](C2CCCCC2)[C@@H]1CCCO | -0.2 | 0.2 | 3.6 | -0.8 | 1.4 | -0.5 | nt
Cc1ccccc1C(=O)NNc1ccc([N+](=O)[O-])cc1 | -0.3 | 0.6 | 0.1 | -1.8 | 2.0 | 1.5 | nt
Cc1noc(C)c1CSc1nc2ccccc2nc1NS(=O)(=O)c1ccc(Cl)cc1 | 0.0 | 88.5* | nt | -0.8 | 4.9 | 1.8 | 87.2*
COc1cccc(-c2csc(N3CCN(C(=O)Nc4ccc(Cl)cc4)CC3)n2)c1 | 1.5 | 88.5* | 6.7 | -0.1 | 15.2* | 2.1 | 89.3*
C/C(=N\NC(N)=O)c1cccc(Cl)c1 | -0.2 | 0.4 | 14.3 | -1.1 | -6.0 | 1.6 | nt
Cc1cc(C(=O)COC(=O)CNC(=O)c2ccco2)c(C)n1Cc1ccco1 | 0.3 | -0.7 | 17.2 | -2.9 | 0.7 | 1.0 | nt
CSc1c(CC(=O)Nc2ccc(F)cc2)n(Cc2ccccc2)c2ccccc12 | 0.3 | 81.3* | 37.4 | 2.1 | -2.0 | 0.2 | 66.9*
CCN(CC)CCNC(C(=O)Nc1ccc([N+](=O)[O-])cc1Br)c1ccccc1 (stereo unspecified) | -0.2 | 61.2* | 30.3 | -1.4 | -2.2 | 2.0 | -1.9 | MPTP swell DR=>100;MPTP counter DR=>80
Cn1c(=O)n(Cc2ccccc2F)c2ccccc21 | 0.2 | 0.1 | 27.3 | 1.3 | -0.2 | -0.1 | nt
CCN(CC(=O)Nc1cccc(OC)c1)c1ncnc2sc(C)c(C)c12 | 3.3 | 72.3* | 59.0 | -0.1 | 7.9 | -2.5 | 67.9*
CCCCNC(=S)Nc1ccc([N+](=O)[O-])cc1 | -0.3 | 94.7* | 17.7 | 0.2 | -3.9 | 3.9 | 89.4*
NC(=O)CCN1CCN(CCOC2Cc3cc(Cl)ccc3Sc3ccccc32)CC1 (stereo unspecified) | 1.2 | 61.6* | 4.7 | 2.4 | -0.9 | 1.6 | -7.6 | MPTP swell DR=>100;MPTP counter DR=>80
O=[N+]([O-])c1cc(C(F)(F)F)cc([N+](=O)[O-])c1NCCNC(=S)Nc1cccc(F)c1 | 0.2 | 90.4* | 12.2 | -4.2 | 17.1* | -1.1 | 78.5*
CC(C)OC(=O)c1cc(NC(=S)Nc2ccc([N+](=O)[O-])cc2)cc(C(=O)OC(C)C)c1 | 0.4 | 97.4* | 74.8* | 2.2 | -3.4 | 28.7 | 99.6*
CC/C(=N/N=C(/CC)c1ccc(O)cc1)c1ccc(O)cc1 | -0.2 | 9.6 | nt | 0.2 | -3.8 | -1.0 | nt
C=CCc1cc(C=Nc2ccc(N3CCOCC3)cc2)cc(OCC)c1O | 0.1 | -0.1 | nt | nt | -1.2 | nt | nt
Cc1nn(-c2cc(C(F)(F)F)ccc2Cl)c2nc(C(Cl)(Cl)Cl)[nH]c(=O)c12 | -0.1 | 78.3* | 8.9 | 0.9 | -5.4 | 0.0 | 81.9*
NNc1nc(Nc2ccccc2)nc(N2CCCCC2)n1 | 0.0 | 0.1 | -1.0 | 4.2 | -0.1 | -0.9 | nt

Bioassay records deposited in PubChem BioAssay by several laboratories.
